According to ChEMBL document CHEMBL1909531, “Mitochondrial respiration inhibitors suppress protein translation and hypoxic signaling via the hyperphosphorylation and inactivation of translation initiation factor eIF2α and elongation factor eEF2” (J Nat Prod, 2011):
Activity calls are given as the source filed them.

Columns and labels:
[1] = biological target: T1, Hypoxia inducible factors; HIF-1-alpha, HIF-2-alpha (Homo sapiens, UniProt Q16665+Q99814); experiment: Inhibition of HIF1-mediated induction of cellular VEGF protein in hypoxia-stimulated human T47D cells at 3 uM after 16 hrs by ELISA; assay type: cell-based
T47D [2] = experiment: Inhibition of 1, 10-phenanthroline-induced HIF1beta protein accumulation in human T47D cells at 3 uM after 4 hrs by Western blot analysis; assay type: functional, cell-based
T47D [3] = experiment: Ratio of IC50 for 1, 10-phenanthroline-induced HIF1 activation in human T47D cells to IC50 for hypoxia-induced HIF1 activation in human T47D cells; assay type: cell-based
T47D [4] = experiment: Antiproliferative activity against human T47D cells assessed as cell viability at 1 uM after 72 hrs by SRB assay; assay type: functional; settings: read-out: Activity
Method in brief: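 T47D cells treated for 72 h in parallel with the HPLC ATP time course; viability measured by sulforhodamine B, in which cells are fixed directly in the wells without aspiration or washing, so loosely attached cells are kept.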

[5] = biological target: Serine/threonine-protein kinase mTOR (Homo sapiens) (UniProt P42345); experiment: Inhibition of mTOR-mediated 4E-BP1 phosphorylation on Thr 37/46 in human T47D cells at 1 to 10 uM after 30 mins by Western blotting; assay type: cell-based
MDA-MB-231 [6] = experiment: Antiproliferative activity against human MDA-MB-231 cells assessed as cell viability by SRB assay; assay type: functional, cell-based
Method in brief: (§1)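 Cells grown in DMEM/F12 with 10% FBS, penicillin and streptomycin; 96-well viability assay, 2-day or 6-day exposure, with medium (5% FBS) and compound renewed after 3 days in the 6-day study. Read by optical density; % inhibition = [1 − (ODtreated/ODcontrol)] × 100 versus medium control.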

[7] = biological target: T1, Hypoxia inducible factors; HIF-1-alpha, HIF-2-alpha; experiment: Inhibition of HIF1-mediated induction of Glut-1 mRNA expression in hypoxia-stimulated human T47D cells at 0.3 to 3 uM after 16 hrs by RT-PCR analysis; assay type: cell-based
T47D [8] = experiment: Inhibition of cellular respiration in human T47D cells at 0.3 uM by oxygen consumption assay in presence of complex 1 substrate malate and pyruvate; assay type: functional, cell-based
Method in brief: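 Permeabilized T47D cells, oxygen consumption measured by Clark-type electrode. Complex I respiration started with malate plus pyruvate; succinate added as complex II substrate.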

[9] = biological target: Serine/threonine-protein kinase mTOR (Homo sapiens) (UniProt P42345); experiment: Inhibition of mTOR in human T47D cells assessed as eIF2alpha hyperphosphorylation on Ser 51 at 1 to 10 uM after 30 mins by Western blotting; assay type: cell-based
Method in brief: (§2)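 Cells seeded at 0.8 × 10^6 per well, exposed 30 min at 37 °C, 5% CO2, in DMEM/F12 with 5% FBS. Lysed in modified RIPA (pH 7.6) with protease and phosphatase inhibitors; 40 µg protein run on 4–20% gels, nitrocellulose transfer. Phospho-specific and total eIF2α/eEF2 primaries at 1:1,000, HRP anti-rabbit at 1:2000, chemiluminescence on film.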

T47D [10] = experiment: Inhibition of cellular respiration in human T47D cells at 0.3 uM by oxygen consumption assay in presence of complex 3 substrate antimycin A; assay type: functional, cell-based
[11] = biological target: Serine/threonine-protein kinase mTOR (Homo sapiens) (UniProt P42345); experiment: Inhibition of mTOR in human MDA-MB-231 cells assessed as eIF2alpha hyperphosphorylation on Ser 51 at 1 to 10 uM after 30 mins by Western blotting; assay type: cell-based; method in brief: as §2
[12] = biological target: T1, Hypoxia inducible factors; HIF-1-alpha, HIF-2-alpha; experiment: Inhibition of hypoxia-induced HIF1 activation in human T47D cells after 16 hrs by HRE3-TK-luciferase reporter gene assay; assay type: cell-based
Method in brief: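 T47D cells carrying the pHRE3-TK-Luc reporter, grown in DMEM/F12 with 10% FBS; HIF-1 induced by hypoxia (1% O2). Activity reported as % inhibition of the induced control, calculated as [1 − (treated/control)] × 100.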

T47D [13] = experiment: Reduction in ATP level in human T47D cells after 72 hrs by HPLC-UV analysis; assay type: functional, cell-based
Method in brief: (§3)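 5 × 10^5 cells per well seeded in DMEM/F12 with 10% FBS. After 24 h, half the medium replaced with serum-free DMEM/F12 containing compound. After exposure, cells washed in cold DPBS and extracted with cold 0.4 M perchloric acid, then neutralized with K2CO3. ATP quantified by reversed-phase C18 HPLC-UV using 50 mM potassium phosphate pH 6.0/MeOH at 0.7 mL/min.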

T47D [14] = experiment: Antiproliferative activity against human T47D cells assessed as cell viability by SRB assay; assay type: functional, cell-based; method in brief: as §1
T47D [15] = experiment: Inhibition of cellular respiration in human T47D cells at 0.3 uM in presence of complex 4 substrate TMPD/ascorbate; assay type: functional, cell-based
T47D [16] = experiment: Reduction in ATP level in human T47D cells after 48 hrs by HPLC-UV analysis; assay type: functional, cell-based; method in brief: as §3
T47D [17] = experiment: Inhibition of cellular respiration in human T47D cells at 1 uM by oxygen consumption assay; assay type: functional
Method in brief: (§4)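 Oxygen consumption of intact T47D cells measured with a Clark-type electrode, in serum-free DMEM/F12 at 30 °C.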

[18] = biological target: T1, Hypoxia inducible factors; HIF-1-alpha, HIF-2-alpha; experiment: Inhibition of HIF1-mediated induction of VEGF mRNA expression in hypoxia-stimulated human T47D cells at 0.3 to 3 uM after 16 hrs by RT-PCR analysis; assay type: cell-based
[19] = biological target: T1, Hypoxia inducible factors; HIF-1-alpha, HIF-2-alpha; experiment: Inhibition of HIF1-mediated induction of cellular VEGF protein in hypoxia-stimulated human T47D cells at 0.3 uM after 16 hrs by ELISA; assay type: cell-based
[20] = biological target: T1, Hypoxia inducible factors; HIF-1-alpha, HIF-2-alpha; experiment: Inhibition of HIF1-mediated induction of cellular VEGF protein in human T47D cells at 3 uM after 16 hrs by ELISA under normoxic condition; assay type: cell-based
MDA-MB-231 [21] = experiment: Reduction in ATP level in human MDA-MB-231 cells at 0.1 to 1 uM after 48 hrs by HPLC-UV analysis; assay type: functional, cell-based
Method in brief: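 Cells seeded at 5 × 10^5 per well in DMEM/F12 with 10% FBS; after 24 h, half the medium was replaced with serum-free medium containing compound. Cells washed with cold DPBS, extracted with cold 0.4 M perchloric acid, neutralized with K2CO3. Nucleotides quantified by C18 HPLC-UV, 50 mM potassium phosphate pH 6.0/MeOH mobile phase, 0.7 mL/min.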

T47D [22] = experiment: Inhibition of cellular respiration in human T47D cell at 0.03 to 1 uM by oxygen consumption assay; assay type: functional, cell-based; method in brief: as §4
[23] = biological target: Serine/threonine-protein kinase mTOR (Homo sapiens) (UniProt P42345); experiment: Inhibition of mTOR-mediated rpS6 phosphorylation on Ser 235/236 in human MDA-MB-231 cells at 1 to 10 uM after 30 mins by Western blotting; assay type: cell-based
[24] = biological target: Serine/threonine-protein kinase mTOR (Homo sapiens) (UniProt P42345); experiment: Inhibition of mTORC1-mediated eIF4E phosphorylation on Ser 209 in human T47D cells at 1 to 10 uM after 30 mins by Western blotting; assay type: cell-based
[25] = biological target: T1, Hypoxia inducible factors; HIF-1-alpha, HIF-2-alpha; experiment: Inhibition of HIF1-mediated induction of secreted VEGF protein in hypoxia-stimulated human T47D cells at 3 uM after 16 hrs by ELISA; assay type: cell-based
[26] = biological target: Serine/threonine-protein kinase mTOR (Homo sapiens) (UniProt P42345); experiment: Inhibition of mTOR in human MDA-MB-231 cells assessed as eEF2 hyperphosphorylation on Ser 56 at 1 to 10 uM after 30 mins by Western blotting; assay type: cell-based; method in brief: as §2
[27] = biological target: T1, Hypoxia inducible factors; HIF-1-alpha, HIF-2-alpha; experiment: Inhibition of 1, 10-phenanthroline-induced HIF1 activation in human T47D cells after 16 hrs by HRE3-TK-luciferase reporter gene assay; assay type: cell-based
[28] = biological target: T1, Hypoxia inducible factors; HIF-1-alpha, HIF-2-alpha; experiment: Inhibition of HIF1-mediated induction of Glut-1 mRNA expression in human T47D cells at 3 uM after 16 hrs by RT-PCR analysis under normoxic condition; assay type: cell-based

CC(C)CC(=O)O[C@@H]1CC[C@]2(C)[C@H]3CC[C@]45C[C@]4(CC[C@@H]5[C@@H]4C[C@H]([C@@H]5OC5(C)C)OC4O)[C@]3(C)[C@H](O)C[C@H]2C1(C)C (stereo partly drawn) [SKIMMIAREPIN A]
50%: viability at 1 µM (T47D [4])
inactive: inhibition (T47D [2]) | inhibition [5] | Activity (MDA-MB-231 [6]) | inhibition (T47D [10]) | inhibition (T47D [15]) | inhibition [20] | Activity (MDA-MB-231 [21]) | inhibition [23] | inhibition [24] | inhibition [28]
> 10 µM: IC50 [27]
0.063 µM: IC50 [12]
active: inhibition [1] | inhibition [7] | inhibition (T47D [8]) | inhibition [9] Dose-dependent effect | Activity [11] Dose-dependent effect | Activity (T47D [13]) Dose-dependent effect | Activity (T47D [14]) | Activity (T47D [16]) | inhibition [18] | inhibition [19] | inhibition (T47D [22]) Dose-dependent effect | inhibition [25] | Activity [26] Dose-dependent effect
80: Ratio IC50 (T47D [3])
73%: inhibition at 1 µM (T47D [17])
